{"source": "ChEMBL document CHEMBL1949538", "about": "“Hybrids of privileged structures benzothiazoles and pyrrolo[2,1-c] [1,4]benzodiazepin-5-one, and diversity-oriented synthesis of benzothiazoles” (Eur J Med Chem, 2012)", "assay_type_in_all_cases": "functional, cell-based", "key": {"U-937": {"tested_on": "U-937", "assay": "Cytotoxicity against human U937 cells after 2 days by MTT assay", "details": "U-937, 48 h", "in_short": "(§1)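 Leukemia lines (HL-60, THP-1, U-937, Jurkat) grown in RPMI-1640, A-549 in DMEM, both with 10% heat-inactivated FCS at 37 °C, 5% CO2. Cells seeded at 2 × 10⁴/well, dosed after 24 h and read 2 days later. MTT (5 mg/mL stock) added for 4 h at 37 °C, formazan dissolved in DMSO, read at 570 nm. Five replicates; IC50 from linear regression.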"}, "Jurkat": {"tested_on": "Jurkat", "assay": "Cytotoxicity against human Jurkat cells after 2 days by MTT assay", "details": "48 h", "in_short": "as §1"}, "A549": {"tested_on": "A549", "assay": "Cytotoxicity against human A549 cells after 2 days by MTT assay", "details": "A549, 48 h", "in_short": "as §1"}, "THP-1": {"tested_on": "THP-1", "assay": "Cytotoxicity against human THP1 cells after 2 days by MTT assay", "details": "THP-1, 48 h", "in_short": "as §1"}, "HL-60": {"tested_on": "HL-60", "assay": "Cytotoxicity against human HL60 cells after 2 days by MTT assay", "details": "HL-60, 48 h", "in_short": "as §1"}}, "data": [{"smiles": "COc1cc([C@@H]2c3cc4c(cc3[C@@H](O[C@@H]3O[C@@H]5CO[C@@H](C)O[C@H]5[C@H](O)[C@H]3O)[C@H]3COC(=O)[C@H]23)OCO4)cc(OC)c1O", "note": "[ETOPOSIDE]", "values": [{"measurement": "IC50", "setting": "U-937", "value": 17.9, "unit": "µM"}, {"measurement": "IC50", "setting": "Jurkat", "value": 5.35, "unit": "µM"}]}, {"smiles": "COc1ccc2nc(-c3ccc(NC(=O)NCc4ccccc4)cc3)sc2c1", "values": [{"measurement": "IC50", "setting": "A549", "value": "> 50", "unit": "µM"}, {"measurement": "IC50", "setting": "U-937", "value": "> 50", "unit": "µM"}, {"measurement": "IC50", "setting": "THP-1", "value": "> 50", "unit": "µM"}, {"measurement": "IC50", "setting": "Jurkat", "value": "> 50", "unit": "µM"}, {"measurement": "IC50", "setting": "HL-60", "value": "> 50", "unit": "µM"}]}, {"smiles": "Cc1ccc(-c2nc3ccccc3s2)cc1N", "values": [{"measurement": "IC50", "setting": "A549", "value": "> 50", "unit": "µM"}, {"measurement": "IC50", "setting": "U-937", "value": "> 50", "unit": "µM"}, {"measurement": "IC50", "setting": "THP-1", "value": "> 50", "unit": "µM"}, {"measurement": "IC50", "setting": "Jurkat", "value": "> 50", "unit": "µM"}, {"measurement": "IC50", "setting": "HL-60", "value": "> 50", "unit": "µM"}]}, {"smiles": "O=C1c2ccc(-c3nc4ccccc4s3)cc2N=C[C@@H]2CCCN12", "values": [{"measurement": "IC50", "setting": "U-937", "value": 5.41, "unit": "µM"}, {"measurement": "IC50", "setting": "THP-1", "value": 3.09, "unit": "µM"}, {"measurement": "IC50", "setting": "Jurkat", "value": 9.43, "unit": "µM"}, {"measurement": "IC50", "setting": "HL-60", "value": 7.27, "unit": "µM"}]}, {"smiles": "COc1cc2nc(-c3cccc(N)c3C)sc2c(OC)c1OC", "values": [{"measurement": "IC50", "setting": "A549", "value": 4.56, "unit": "µM"}, {"measurement": "IC50", "setting": "THP-1", "value": 3.56, "unit": "µM"}, {"measurement": "IC50", "setting": "Jurkat", "value": 9.75, "unit": "µM"}, {"measurement": "IC50", "setting": "HL-60", "value": 5.63, "unit": "µM"}]}, {"smiles": "O=C1c2ccc(-c3nc4ccc(F)cc4s3)cc2N=C[C@@H]2CCCN12", "values": [{"measurement": "IC50", "setting": "U-937", "value": 3.44, "unit": "µM"}, {"measurement": "IC50", "setting": "THP-1", "value": 0.49, "unit": "µM"}, {"measurement": "IC50", "setting": "Jurkat", "value": 6.58, "unit": "µM"}, {"measurement": "IC50", "setting": "HL-60", "value": 4.13, "unit": "µM"}]}, {"smiles": "Cc1ccc(-c2nc3ccc(F)cc3s2)cc1N", "values": [{"measurement": "IC50", "setting": "A549", "value": "> 50", "unit": "µM"}, {"measurement": "IC50", "setting": "U-937", "value": "> 50", "unit": "µM"}, {"measurement": "IC50", "setting": "THP-1", "value": "> 50", "unit": "µM"}, {"measurement": "IC50", "setting": "Jurkat", "value": "> 50", "unit": "µM"}, {"measurement": "IC50", "setting": "HL-60", "value": "> 50", "unit": "µM"}]}, {"smiles": "CC1(C)O[C@H]2O[C@H]([C@H](O)CO)[C@H](OCc3ccc(-c4nc5ccc(F)cc5s4)cc3)[C@H]2O1", "values": [{"measurement": "IC50", "setting": "A549", "value": 5.01, "unit": "µM"}, {"measurement": "IC50", "setting": "THP-1", "value": 3, "unit": "µM"}, {"measurement": "IC50", "setting": "Jurkat", "value": 3.2, "unit": "µM"}, {"measurement": "IC50", "setting": "HL-60", "value": 22.3, "unit": "µM"}]}, {"smiles": "CC[C@@]1(O)C(=O)OCc2c1cc1n(c2=O)Cc2cc3ccccc3nc2-1", "note": "[CAMPTOTHECIN]", "values": [{"measurement": "IC50", "setting": "A549", "value": 0.008, "unit": "µM"}, {"measurement": "IC50", "setting": "U-937", "value": 1.98, "unit": "µM"}, {"measurement": "IC50", "setting": "THP-1", "value": 0.071, "unit": "µM"}, {"measurement": "IC50", "setting": "Jurkat", "value": 0.026, "unit": "µM"}, {"measurement": "IC50", "setting": "HL-60", "value": 0.6, "unit": "µM"}]}, {"smiles": "COc1ccc2nc(-c3ccc(N)cc3)sc2c1", "values": [{"measurement": "IC50", "setting": "A549", "value": "> 50", "unit": "µM"}, {"measurement": "IC50", "setting": "U-937", "value": "> 50", "unit": "µM"}, {"measurement": "IC50", "setting": "THP-1", "value": "> 50", "unit": "µM"}, {"measurement": "IC50", "setting": "Jurkat", "value": "> 50", "unit": "µM"}, {"measurement": "IC50", "setting": "HL-60", "value": "> 50", "unit": "µM"}]}, {"smiles": "COc1ccc2nc(-c3ccc4c(c3)N=C[C@@H]3CCCN3C4=O)sc2c1", "values": [{"measurement": "IC50", "setting": "U-937", "value": 6.03, "unit": "µM"}, {"measurement": "IC50", "setting": "THP-1", "value": 2.14, "unit": "µM"}, {"measurement": "IC50", "setting": "Jurkat", "value": 11.3, "unit": "µM"}, {"measurement": "IC50", "setting": "HL-60", "value": 6.39, "unit": "µM"}]}, {"smiles": "CC1(C)O[C@H]2O[C@H]([C@H]3COC(C)(C)O3)[C@H](OCc3ccc(-c4nc5ccc(F)cc5s4)cc3)[C@H]2O1", "values": [{"measurement": "IC50", "setting": "A549", "value": "> 50", "unit": "µM"}, {"measurement": "IC50", "setting": "U-937", "value": "> 50", "unit": "µM"}, {"measurement": "IC50", "setting": "THP-1", "value": "> 50", "unit": "µM"}, {"measurement": "IC50", "setting": "Jurkat", "value": "> 50", "unit": "µM"}, {"measurement": "IC50", "setting": "HL-60", "value": "> 50", "unit": "µM"}]}, {"smiles": "COc1ccc2nc(-c3ccc(C)c(N)c3)sc2c1", "values": [{"measurement": "IC50", "setting": "A549", "value": "> 50", "unit": "µM"}, {"measurement": "IC50", "setting": "U-937", "value": "> 50", "unit": "µM"}, {"measurement": "IC50", "setting": "THP-1", "value": "> 50", "unit": "µM"}, {"measurement": "IC50", "setting": "Jurkat", "value": "> 50", "unit": "µM"}, {"measurement": "IC50", "setting": "HL-60", "value": "> 50", "unit": "µM"}]}, {"smiles": "COc1ccc2nc(-c3ccc(NC(=O)C4CC4)cc3)sc2c1", "values": [{"measurement": "IC50", "setting": "A549", "value": "> 50", "unit": "µM"}, {"measurement": "IC50", "setting": "U-937", "value": "> 50", "unit": "µM"}, {"measurement": "IC50", "setting": "THP-1", "value": "> 50", "unit": "µM"}, {"measurement": "IC50", "setting": "Jurkat", "value": "> 50", "unit": "µM"}, {"measurement": "IC50", "setting": "HL-60", "value": "> 50", "unit": "µM"}]}, {"smiles": "COc1ccc2nc(-c3ccc(N=C(NC4CCCCC4)NC4CCCCC4)cc3)sc2c1", "values": [{"measurement": "IC50", "setting": "A549", "value": 3.23, "unit": "µM"}, {"measurement": "IC50", "setting": "THP-1", "value": 3.1, "unit": "µM"}, {"measurement": "IC50", "setting": "Jurkat", "value": 2.23, "unit": "µM"}, {"measurement": "IC50", "setting": "HL-60", "value": 7.15, "unit": "µM"}]}]}
